Laboratory results from ChEMBL document CHEMBL5712073, “DNA methylation in small cell lung cancer defines distinct disease subtypes and correlates with high expression of EZH2” (Oncogene, 2015).
Active and inactive are the calls of the source. No cut-off for these calls is given here.

Columns and labels:
PDX LX92 [1] = assay: Antiproliferative activity against human PDX LX92 cells assessed as resazurin conversion measured upto 7 days by alamar blue based assay; assay type: functional, cell-based; conditions: time <= 7.0 day
Outline: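 LX92 PDX dissociated, filtered through 70 µm mesh, washed, red cells lysed; ~1×10^6 viable cells cultured in DMEM:F12 with EGM-2 growth factors. About 72 h after dissociation, seeded 5,000 cells/well; compound added daily at 1 µM final, DMSO vehicle. Viability read by resazurin conversion over time for 7 days; 2-way ANOVA with Dunnett adjustment.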

[2] = target: Histone-lysine N-methyltransferase EZH2 (Homo sapiens) (UniProt Q15910); assay: Inhibition of EZH2 in human PDX LX92 cells assessed as decrease in H3K27me2 level after 7 days by Westernblot analysis; assay type: cell-based; conditions: time 7.0 day
Histone-lysine N-methyltransferase EZH2 (Homo sapiens), sequence (Q15910 whole entry, looked up): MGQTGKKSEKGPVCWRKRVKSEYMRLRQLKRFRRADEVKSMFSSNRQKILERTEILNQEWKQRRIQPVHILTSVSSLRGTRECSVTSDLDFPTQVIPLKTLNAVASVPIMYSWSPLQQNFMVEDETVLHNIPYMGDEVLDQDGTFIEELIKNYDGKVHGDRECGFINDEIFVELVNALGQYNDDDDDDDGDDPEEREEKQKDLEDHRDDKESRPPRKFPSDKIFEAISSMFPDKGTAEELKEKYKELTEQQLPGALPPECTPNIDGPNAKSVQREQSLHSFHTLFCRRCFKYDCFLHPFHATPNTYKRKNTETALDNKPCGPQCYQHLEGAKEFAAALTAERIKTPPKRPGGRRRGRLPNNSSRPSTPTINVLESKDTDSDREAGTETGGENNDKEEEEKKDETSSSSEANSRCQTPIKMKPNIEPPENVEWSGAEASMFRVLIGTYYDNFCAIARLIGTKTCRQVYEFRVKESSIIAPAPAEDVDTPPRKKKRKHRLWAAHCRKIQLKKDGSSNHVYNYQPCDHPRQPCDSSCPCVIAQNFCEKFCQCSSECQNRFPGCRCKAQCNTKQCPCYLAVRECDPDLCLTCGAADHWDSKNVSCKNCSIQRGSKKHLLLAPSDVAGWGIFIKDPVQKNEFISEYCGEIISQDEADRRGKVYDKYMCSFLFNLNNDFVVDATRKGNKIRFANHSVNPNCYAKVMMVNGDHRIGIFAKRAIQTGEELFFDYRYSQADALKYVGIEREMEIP
Outline: (§1)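 Ex vivo LX92 cultures (dissociated PDX cells in DMEM:F12 plus EGM-2 growth factors, 5,000 cells/well) given EZH2 inhibitor daily at 1 µM final, DMSO vehicle. Day 7 lysates probed by Western blot for EZH1, EZH2, H3K27me2 and H3K27me3.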

[3] = target: Histone-lysine N-methyltransferase EZH2 (Homo sapiens) (UniProt Q15910); assay: Inhibition of EZH2 in human PDX LX92 cells assessed as decrease in H3K27me3 level after 7 days by Westernblot analysis; assay type: cell-based; conditions: time 7.0 day; outline: as §1
[4] = Toxicity in athymic nude mouse xenografted with human PDX LX92 cells assessed as tolerability at 100 mg/kg, qd measured upto 42 days; assay type: organism-based; conditions: in vivo, 1008 h, time < 42 day
Outline: (§2)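 Subcutaneous right-flank xenograft of 5×10^6 viable cells in 1:1 HBSS:matrigel; mice randomized at ~150 mm3. Vehicle 0.5% NaCMC with 0.1% Tween-80 in water; dosing Mon-Fri. Tumor volumes and body weights measured twice weekly.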

PDX LX92 [5] = assay: Antitumor activity against human PDX LX92 cells xenografted in athymic nude mouse assessed as reduction of H3K27me2 level at 100 mg/kg, bid measured upto 42 days by Westernblot analysis; assay type: functional, organism-based; conditions: time <= 42.0 day
Outline: (§3)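 Mice implanted subcutaneously in the right hind flank with 5×10^6 viable cells in 1:1 HBSS:matrigel; randomized at ~150 mm3 tumor volume. Drug formulated in 0.5% NaCMC with 0.1% Tween-80 in water, dosed BID (10AM/4PM), Mon-Fri. Tumors harvested 2 h after final dose for Western blot.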

PDX LX92 [6] = assay: Antitumor activity against human PDX LX92 cells xenografted in athymic nude mouse assessed as reduction of H3K27me3 level at 100 mg/kg, bid measured upto 42 days by Westernblot analysis; assay type: functional, organism-based; conditions: time <= 42.0 day; outline: as §3
[7] = Toxicity in athymic nude mouse xenografted with human PDX LX92 cells assessed as tolerability at 100 mg/kg, bid measured upto 42 days; assay type: organism-based; conditions: in vivo, 1008 h, time < 42 day; outline: as §2
PDX LX92 [8] = assay: Antitumor activity against human PDX LX92 cells xenografted in athymic nude mouse assessed as reduction of EZH1 level at 100 mg/kg, bid measured upto 42 days by Westernblot analysis; assay type: functional, organism-based; conditions: time <= 42.0 day; outline: as §3
PDX LX92 [9] = assay: Antitumor activity against human PDX LX92 cells xenografted in athymic nude mouse assessed as reduction of EZH2 level at 100 mg/kg, bid measured upto 42 days by Westernblot analysis; assay type: functional, organism-based; conditions: time <= 42.0 day; outline: as §3

inhibition [2] | inhibition [3] | SMILES | Activity (PDX LX92 [1]) | Activity [4] | Activity (PDX LX92 [5]) | Activity (PDX LX92 [6]) | Activity [7] | Activity (PDX LX92 [8]) | Activity (PDX LX92 [9])
Active | Active | Cc1cc(C)c(CNC(=O)c2cc(-c3ccc(CN4CCOCC4)cc3)cc3c2cnn3C2CCCC2)c(=O)[nH]1 | Active |  |  |  |  |  | 
 | Active | CCCc1cc(C)[nH]c(=O)c1CNC(=O)c1cc(-c2ccc(N3CCN(C(C)C)CC3)nc2)cc2c1cnn2C(C)C | Active |  |  |  |  |  | 
 |  | CCN(c1cc(-c2ccc(CN3CCOCC3)cc2)cc(C(=O)NCc2c(C)cc(C)[nH]c2=O)c1C)C1CCOCC1 [TAZEMETOSTAT] |  | Non-Toxic | Active | Active | Non-Toxic | Active | Active
 | Active | CCCc1cc(C)[nH]c(=O)c1CNC(=O)c1cc(-c2ccnc(N3CCN(C)CC3)c2)cc2c1cnn2C(C)C | Active |  |  |  |  |  | 
